Test results taken from paper PMC8992012 (Bioorganic & medicinal chemistry, 2021).
Entries after “also recorded” stand apart in the source; their conditions may differ. Blank lines part the entries; values can stand above or below the compound they belong to.

Columns and labels:
NF-κB [1] = assay: NF-κB activation using THP1-Blue NF-κB cells; assay type: cell-based, human; details: for NF-κB activity (in words, SAR text to Table 1): compound alone, 5 μM; for NF-κB activity (in words, SAR text to Table 1) / EC50: 20h; for EC50: read-out: EC50 NF-κB induction in the presence of LPS, with LPS (10 ng/mL), THP1-Blue NF-κB cells, SEAP
Summary of the method: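 THP1-Blue NF-κB cells carry a stably integrated NF-κB-inducible SEAP. They were plated at 10^5 cells/well in RPMI with 10% FBS, penicillin, streptomycin and Normocin, then treated for 20 h with 5 μM test compound (0.5% DMSO final), alone or with LPS at 10 ng/mL. Supernatant SEAP was read colorimetrically at 630 nm. Signals were two-point normalized: baseline (vehicle or LPS) 100%, reference hit 200%.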

IL-8 = IL-8 release in THP-1 cells; assay type: cell-based, human; details: 5 μM compound; for IL-8 induction with LPS: LPS 1 ng/mL, compared to Veh+LPS; for IL-8 induction, compound alone: without LPS, compared to Veh
Summary of the method: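 THP-1 cells were exposed overnight to 5 μM test compound or vehicle (0.5% DMSO), with or without LPS at 1 ng/mL. Secreted IL-8 in a portion of the supernatant was quantified by ELISA.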

NF-κB [2] = assay: Confirmatory kinetic screening, cell-based NF-κB FRET assay with LPS; parameters: species or system human; details: 12h incubation, 21 HTS actives

EC50 (NF-κB [1]): 1700 nM
SMILES: CCCC#Cc1sc(NC(=O)c2ccc(S(=O)(=O)N3CCCCC3)cc2)nc1-c1cc(C)ccc1C [Compound 18q, N-(4-(2,5-dimethylphenyl)-5-(pent-1-yn-1-yl)thiazol-2-yl)-4-(piperidin-1-ylsulfonyl)benzamide]
NF-κB activity (in words, SAR text to Table 1) (NF-κB [1]): very potent; also recorded: most active
IL-8 induction with LPS (IL-8): significantly enhanced
IL-8 induction, compound alone (IL-8): induced IL-8

EC50 (NF-κB [1]): 900 nM
SMILES: CCCC1CCN(S(=O)(=O)c2ccc(C(=O)Nc3nc(-c4cc(C)ccc4C)cs3)cc2)CC1 [Compound 54h, N-(4-(2,5-dimethylphenyl)thiazol-2-yl)-4-((4-propylpiperidin-1-yl)sulfonyl)benzamide]
NF-κB activity (in words, SAR text to Table 1) (NF-κB [1]): very potent; also recorded: most active
IL-8 induction with LPS (IL-8): significantly enhanced
IL-8 induction, compound alone (IL-8): induced IL-8

EC50 (NF-κB [1]): 4500 nM
SMILES: Cc1ccc(Br)c(-c2csc(NC(=O)c3ccc(S(=O)(=O)N4CCCCC4)cc3)n2)c1 [Compound 12d, N-(4-(2-bromo-5-methylphenyl)thiazol-2-yl)-4-(piperidin-1-ylsulfonyl)benzamide]
NF-κB activity (in words, SAR text to Table 1) (NF-κB [1]): active; also recorded: most active
IL-8 induction with LPS (IL-8): significantly enhanced
IL-8 induction, compound alone (IL-8): induced IL-8

SMILES: Cc1ccc2c(c1)-c1nc(NC(=O)c3ccc(S(=O)(=O)N4CCCCC4)cc3)sc1C2 [Compound 12r, N-(5-methyl-8H-indeno[1,2-d]thiazol-2-yl)-4-(piperidin-1-ylsulfonyl)benzamide]
NF-κB activity (in words, SAR text to Table 1) (NF-κB [1]): weakly active

SMILES: Cc1ccc(C)c(-c2csc(NC(=O)c3ccc(S(=O)(=O)NC4CCCCC4)cc3)n2)c1 [Compound 54e, 4-(N-cyclohexylsulfamoyl)-N-(4-(2,5-dimethylphenyl)thiazol-2-yl)benzamide]
activation at 5 µM (NF-κB [1]; Homo sapiens, 20 h, read-out: NF-κB SEAP Compound alone % Activation): 100%
NF-κB activity (in words, SAR text to Table 1) (NF-κB [1]): inactive

SMILES: Cc1ccc(C)c(-c2ccc(NC(=O)c3ccc(S(=O)(=O)N4CCCCC4)cc3)nc2)c1 [Compound 18c, N-(5-(2,5-dimethylphenyl)pyridin-2-yl)-4-(piperidin-1-ylsulfonyl)benzamide]
NF-κB activity (in words, SAR text to Table 1) (NF-κB [1]): none of these molecules that replaced the thiazole functionality was active

SMILES: Cc1ccc(C)c(-c2c[nH]c(NC(=O)c3ccc(S(=O)(=O)N4CCCCC4)cc3)n2)c1 [Compound 18a, N-(4-(2,5-dimethylphenyl)-1H-imidazol-2-yl)-4-(piperidin-1-ylsulfonyl)benzamide]
NF-κB activity (in words, SAR text to Table 1) (NF-κB [1]): none of these molecules that replaced the thiazole functionality was active

SMILES: Cc1ccc(Br)cc1-c1csc(NC(=O)c2ccc(S(=O)(=O)N3CCCCC3)cc2)n1 [Compound 12e, N-(4-(5-bromo-2-methylphenyl)thiazol-2-yl)-4-(piperidin-1-ylsulfonyl)benzamide]
NF-κB activity (in words, SAR text to Table 1) (NF-κB [1]): active

SMILES: CCN(CC)c1sc(NC(=O)c2ccc(S(=O)(=O)N3CCCCC3)cc2)nc1-c1cc(C)ccc1C [Compound 18g, N-(5-(diethylamino)-4-(2,5-dimethylphenyl)thiazol-2-yl)-4-(piperidin-1-ylsulfonyl)benzamide]
NF-κB activity (in words, SAR text to Table 1) (NF-κB [1]): completely inactive

EC50 (NF-κB [1]): 2300 nM
SMILES: Cc1ccc(C)c(-c2csc(NC(=O)c3ccc(S(=O)(=O)N4CCCCC4)cc3)n2)c1 [Compound 1, N-(4-(2,5-dimethylphenyl)thiazol-2-yl)-4-(piperidin-1-ylsulfonyl)benzamide]
IL-8 induction with LPS (IL-8): significantly enhanced
IL-8 induction, compound alone (IL-8): induced IL-8
NF-κB enhancement activity at 12h in the presence of LPS (NF-κB [2]): most potent

SMILES: CCN(c1ccccc1)S(=O)(=O)c1ccc(C(=O)Nc2nc(-c3cc(C)ccc3C)cs2)cc1 [Compound 54d, N-(4-(2,5-dimethylphenyl)thiazol-2-yl)-4-(N-ethyl-N-phenylsulfamoyl)benzamide]
NF-κB activity (in words, SAR text to Table 1) (NF-κB [1]): inactive

SMILES: Cc1ccc(C)c(-c2cnc(NC(=O)c3ccc(S(=O)(=O)N4CCCCC4)cc3)s2)c1 [Compound 18e, N-(5-(2,5-dimethylphenyl)thiazol-2-yl)-4-(piperidin-1-ylsulfonyl)benzamide]
NF-κB activity (in words, SAR text to Table 1) (NF-κB [1]): none of these molecules that replaced the thiazole functionality was active
